Laboratory results as given in publication PMC8992017 (Journal of medicinal chemistry, 2019).

What was measured:
[1] = tested on: C57BL/6 (wild-type, WT) mice; format: in vivo
Method in brief: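 Female/male not stated; C57BL/6 wild-type mice aged 7–9 weeks, 8 per group. Test compound mixed with ovalbumin (20 μg/animal) and MPLA and injected into the gastrocnemius muscle on days 0 and 21. Mice then bled, and serum OVA-specific IgG titres measured by ELISA. Data given as mean ± SEM.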

[2] = tested on: NF-κB; conditions: compound alone, without LPS; cited from earlier work
[3] = tested on: ISRE; conditions: compound alone, without IFN-α; cited from earlier work
[4] = tested on: ISRE; assay: ISRE activity in ISRE-bla THP-1 reporter cells; format: cell-based; conditions: compound 1 + IFN-α, raw value used for normalization, mean ± SEM
Method in brief: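 ISRE-bla THP-1 cells at 5×10^4/well in RPMI with 10% dialyzed FBS, 0.1 mM non-essential amino acids, 1 mM pyruvate and pen/strep. Test compound (1 mM DMSO stock) was diluted in IFN-α medium, giving final 5 μM compound ([…]) and final 100 U/mL IFN-α. Incubation 16 h, then CCF4-AM FRET substrate 3 h at RT in the dark. Excitation 405 nm; background-subtracted 465/535 nm emission ratio. Two-point normalized: reference sulfonamide + IFN-α = 200%, IFN-α alone = 100%; mean ± SEM.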

[5] = tested on: NF-κB; assay: NF-κB activation in THP1-Blue NF-κB reporter cells; format: cell-based; conditions: compound 1 + LPS, raw value used for normalization, mean ± SEM
Method in brief: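 THP1-Blue NF-κB cells at 10^5/well in RPMI with 10% FBS, pen/strep and Normocin. Test compound (1 mM DMSO stock) was diluted into LPS medium, giving final 5 μM compound ([…]), with LPS co-added. After 20 h, supernatant SEAP was measured colorimetrically with QuantiBlue at 630 nm. Two-point normalized: reference sulfonamide + LPS = 200%, LPS alone = 100%; mean ± SEM.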

Which results are given for `CCOc1ccc(S(=O)(=O)Nc2cc(OC)c(Cl)cc2OC)cc1` [Compound 1, N-(4-chloro-2,5-dimethoxyphenyl)-4-ethoxybenzenesulfonamide]?
systemic toxicity, as indicated by behavior change or weight loss (in words) ([1]; mice co-immunized with MPLA, ovalbumin and compound): without demonstrable systemic toxicity; OVA-specific IgG antibody titers versus MPLA alone (in words) ([1]; mice, n=8 per group, intramuscular, ovalbumin 20 μg/animal + MPLA + compound, days 0 and 21): statistically significant increases; NF-κB activity when tested alone (in words) [2]: did not possess any NF-κB or ISRE activity; ISRE activity when tested alone (in words) [3]: did not possess any NF-κB or ISRE activity; mean emission ratio in ISRE assay [4]: 1.88 ± 0.04 µg/mL; mean SEAP response in NF-κB assay [5]: 3.44 ± 0.08 µg/mL
